# From ChEMBL document CHEMBL1914430, “Synthesis of some new 1,3,5-trisubstituted pyrazolines bearing benzene sulfonamide as anticancer and anti-inflammatory agents” (Bioorg Med Chem Lett, 2011)
# Tests used:
# Rattus norvegicus [1] = assay: Antiinflammatory activity in Wistar rat assessed as inhibition of carrageenan-induced hind paw edema at 20 mg/kg, po administered 30 mins before carrageenan challenge measured after 3 hrs by plethysmometer; format: functional
# How it was run: (§1)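 Wistar rats of either sex, 150–175 g, fasted 16 h, n = 6 per group. Compound given orally at 20 mg/kg as a suspension in 1% CMC in water (10 mL/kg); controls got vehicle only. After 30 min, 0.1 mL of 1% carrageenan in saline was injected subplantar into the left hind paw. Paw volume was measured by plethysmometer at 0, 3 and 5 h. Inhibition = (1 − Vt/Vc) × 100, reported as mean ± SEM.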
# Rattus norvegicus [2] = assay: Antiinflammatory activity in Wistar rat assessed as inhibition of carrageenan-induced hind paw edema at 20 mg/kg, po administered 30 mins before carrageenan challenge measured after 5 hrs by plethysmometer; format: functional; how it was run: as §1
SMILES,inhibition in vivo at 20 mg/kg (Rattus norvegicus [1]) [%],inhibition in vivo at 20 mg/kg (Rattus norvegicus [2]) [%]
COc1cc(C)c(Cl)cc1C1=NN(c2ccc(S(N)(=O)=O)cc2)C(c2cccc(O)c2)C1 (stereo not drawn),39.5,16.7
Cc1cc(O)c(C2=NN(c3ccc(S(N)(=O)=O)cc3)C(c3ccccc3)C2)cc1Cl (stereo not drawn),47.4,60.3
Cc1ccc(-c2cc(C(F)(F)F)nn2-c2ccc(S(N)(=O)=O)cc2)cc1 [CELECOXIB],82.6,85.7
COc1cc(C)c(Cl)cc1C1=NN(c2ccc(S(N)(=O)=O)cc2)C(c2ccccc2)C1 (stereo not drawn),55.3,59.5
